We go through 23 molecules from ChEMBL document CHEMBL1764951, “Synthesis of a new 4-aza-2,3-didehydropodophyllotoxin analogues as potent cytotoxic and antimitotic agents” (2011).

Structures can show the parent of a compound that is named as a salt. Active and inactive are the calls of the source. The rule behind the calls is not given here.

The subject of experiment [1] is MCF7. The experiment in a line: Cytotoxicity against human MCF7 cells after 48 hrs by sulforhodamine B based ELISA. The class given is functional. To be noted: MCF7, 48 h. The gist of the method: (§1)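 Lines were grown in DMEM with 10% FBS and 2 mM L-glutamine, plated at densities set by doubling time, and held 24 h at 37 °C, 5% CO2. Drugs were tested at 0.1, 1, 10 and 100 µM in triplicate wells for 48 h. Cells were fixed with cold TCA (10% final) for 60 min at 4 °C, stained 20 min with 0.4% SRB in 1% acetic acid, and eluted with 10 mM Tris base. A540 was read with a 690 nm reference. GI50 came from [(Ti−Tz)/(C−Tz)]×100 = 50; runs were repeated three times.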

Experiment [2] concerns COLO 205. The experiment in a line: Cytotoxicity against human COLO205 cells after 48 hrs by sulforhodamine B based ELISA. The class given is functional. To be noted: COLO 205, 48 h. The gist of the method:
as §1

Experiment [3] deals with KB. The experiment can be described thus: Cytotoxicity against human KB cells after 48 hrs by sulforhodamine B based ELISA. It is filed as functional. The gist of the method:
as §1

Experiment [4] has as its system A2780. The experiment can be described thus: Cytotoxicity against human A2780 cells after 48 hrs by sulforhodamine B based ELISA. It is filed as functional. To be noted: A2780, 48 h. A digest of the protocol: as §1
The test system of experiment [5] is A549. The experiment in a line: Cytotoxicity against human A549 cells after 48 hrs by sulforhodamine B based ELISA. The class given is functional. To be noted: A549, 48 h. The gist of the method:
as §1

Experiment [6] addresses T1, Tubulin (Homo sapiens) (UniProt P68371+Q9H4B7+P0DPH7+P68366+Q13509+Q71U36+P04350+Q3ZCM7+P07437+P68363+Q9BQE3+Q6PEY2+Q13885+Q9BVA1+Q9BUF5). The experiment can be described thus: Inhibition of tubulin polymerization in human A549 cells assessed as disrupted microtubule organization at 1 uM after 48 hrs by immunohistochemistry. The class given is cell-based. A digest of the protocol: (§2)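 A-549 cells on glass coverslips were treated 48 h with compound at 5 µM or podophyllotoxin at 1 µM. They were fixed in 3% paraformaldehyde/0.02% glutaraldehyde in PBS, permeabilized in −20 °C methanol, and blocked 1 h in 1% BSA. Staining used a mouse monoclonal anti-tubulin antibody and an FITC-conjugated secondary. Microtubule network integrity was assessed by confocal microscopy.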

In experiment [7] the target is T1, Tubulin (Homo sapiens). The experiment in a line: Inhibition of tubulin polymerization in human A549 cells assessed as disrupted microtubule organization at 5 uM after 48 hrs by immunohistochemistry. It is filed as cell-based. A digest of the protocol:
as §2

For experiment [8], the system named is A549. The experiment in a line: Induction of apoptosis in human A549 cells assessed as activation of caspase 3 at 5 uM after 48 hrs by fluorimetric assay relative to control. The class given is functional. The gist of the method: (§3)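 A-549 cells in 6-well plates at 60–80% confluence were given compound at 5 µM, with podophyllotoxin at 1 µM as the positive control. The methods give 24 h incubation; the legend gives 48 h. Cells were scraped, lysed by syringe in lysis buffer on ice 10–20 min, and spun at 13,200 rpm for 20 min at 4 °C. The supernatant was assayed fluorimetrically with an AMC-conjugated caspase-3 substrate. Values are the mean ± SD of two experiments, each in triplicate.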

The nature of experiment [9]: Inhibition of tubulin polymerization at 3 uM after 1 hr fluorescence analysis relative to control. A digest of the protocol:
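The cell-free fluorescence kit assay used PEM buffer, 1 mM GTP and compound at 3 µM final. Polymerization was followed as reporter incorporation into microtubules, read at 460 nm emission for 1 h at 37 °C, with podophyllotoxin as the positive control. Percent inhibition was expressed relative to the untreated control.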

Experiment [10] relates to A549. The experiment in a line: Cell cycle arrest in human A549 cells assessed as accumulation at G2/M phase at 10 uM after 48 hrs using propidium iodide staining by flow cytometry (reference value: 23.1%). The class given is functional.
The test system of experiment [11] is A549. The experiment can be described thus: Cell cycle arrest in human A549 cells assessed as accumulation at S phase at 10 uM after 48 hrs using propidium iodide staining by flow cytometry (reference value: 5.2%). The class given is functional.
The subject of experiment [12] is A549. The experiment in a line: Cell cycle arrest in human A549 cells assessed as accumulation at G1 phase at 10 uM after 48 hrs using propidium iodide staining by flow cytometry (reference value: 71.6%). It is filed as functional.
Experiment [13] has as its system A549. The experiment can be described thus: Cell cycle arrest in human A549 cells assessed as accumulation at G1 phase at 1 uM after 48 hrs using propidium iodide staining by flow cytometry (reference value: 71.6%). The class given is functional.
In experiment [14] the test system is A549. The experiment in a line: Cell cycle arrest in human A549 cells assessed as accumulation at G2/M phase at 1 uM after 48 hrs using propidium iodide staining by flow cytometry (reference value: 23.1%). The class given is functional.
Experiment [15] concerns A549. The experiment can be described thus: Cell cycle arrest in human A549 cells assessed as accumulation at S phase at 1 uM after 48 hrs using propidium iodide staining by flow cytometry (reference value: 5.2%). The class given is functional.
In experiment [16] the test system is A549. The experiment can be described thus: Induction of apoptosis in human A549 cells assessed as activation of caspase 3 at 1 uM after 48 hrs by fluorimetric assay relative to control. The class given is functional. The gist of the method:
as §3

Turning to `COc1cc(C2C3=C(COC3=O)Nc3ccc4cn[nH]c4c32)ccc1O` (stereo not drawn), the GI50 in [1] and in experiment [2] was 2 µM throughout.

Turning to `COc1cc(C2C3=C(COC3=O)Nc3ccc4nc(C)sc4c32)ccc1[N+](=O)[O-]` (stereo not drawn), the concentration for 50% growth inhibition (GI50) in experiment [1] worked out at 0.15 µM. This lies in the sub-micromolar range.

On to `COc1cccc2c1C(=O)c1c(O)c3c(c(O)c1C2=O)C[C@@](O)(C(=O)CO)C[C@@H]3O[C@H]1C[C@H](N)[C@H](O)[C@H](C)O1` [DOXORUBICIN HYDROCHLORIDE], for which the GI50 is 0.13 µM in experiment [1]; 0.13 µM in experiment [3]; < 0.1 µM in experiment [4]; < 0.1 µM in experiment [2]; < 0.1 µM in [5].

The molecule `COc1ccc(C2C3=C(COC3=O)Nc3ccc4cn[nH]c4c32)cc1O` (stereo not drawn) gave a GI50 in experiment [2] of 2.6 µM.

`COc1ccc(C2C3=C(COC3=O)Nc3ccc4nc(S)[nH]c4c32)cc1O` (stereo not drawn) gave a GI50 in [1] of 2.7 µM.

On to `COc1cc(C2C3=C(COC3=O)Nc3ccc4cn[nH]c4c32)ccc1F` (stereo not drawn), for which the figures for the GI50 in experiment [1] and in experiment [5] were 2.7 µM and 2.3 µM, respectively.

Turning to `COc1ccc(C2C3=C(COC3=O)Nc3ccc4nn[nH]c4c32)c(F)c1` (stereo not drawn), the GI50 in experiment [1] was < 0.1 µM.

For `COc1cc(C2C3=C(COC3=O)Nc3ccc4cc(C)[nH]c4c32)ccc1F` (stereo not drawn), the GI50 in experiment [1] is 2.6 µM; in experiment [4], 2.4 µM; in experiment [5], 2.1 µM. The inhibition entry in [6] and in [7] was “Active” in each case. Moreover, the “fold change (FC)” value in experiment [8] worked out at 2. This molecule registered an inhibition in experiment [9] of 45.3%. The Activity in [10] was 55.6%; in experiment [11], 8.8%; in experiment [12] it was 35.4%.

For `COc1ccc(C2C3=C(COC3=O)Nc3ccc4cc(C)[nH]c4c32)c(F)c1` (stereo not drawn), the GI50 is < 0.1 µM in [1], 2.2 µM in experiment [3], 2.3 µM in [4] and 2.7 µM in experiment [2].

In [2], `COc1ccc(C2C3=C(COC3=O)Nc3ccc4cc[nH]c4c32)cc1[N+](=O)[O-]` (stereo not drawn) yielded a GI50 of 2.4 µM.

For `COc1cc(C2C3=C(COC3=O)Nc3ccc4cc[nH]c4c32)ccc1O` (stereo not drawn), the GI50 in experiment [1] turned out to be 2.3 µM; in experiment [2], 2.5 µM.

For the molecule `COc1nc2c(c(OC)n1)C(c1ccc(F)c(OC)c1)C1=C(COC1=O)N2` (stereo not drawn), the concentration for 50% growth inhibition (GI50) in experiment [3] was 2.2 µM; in experiment [5], 2.6 µM.

With `COc1cc(C2C3=C(COC3=O)Nc3ccc4nn[nH]c4c32)cc(OC)c1OC` (stereo not drawn), the GI50 in experiment [3] was determined as 2.9 µM.

As to `COc1ccc(C2C3=C(COC3=O)Nc3ccc4cc[nH]c4c32)cc1O` (stereo not drawn), the concentration for 50% growth inhibition (GI50) in experiment [1] turned out to be 2.9 µM; in experiment [3], 2.2 µM; in experiment [4], 2.7 µM; in experiment [2], 0.19 µM; in [5], 2.3 µM.

As to `COc1ccc(C2C3=C(COC3=O)Nc3onc(-c4ccc(Cl)cc4)c32)cc1O` (stereo not drawn), in experiment [3], the GI50 was 2.7 µM.

With `COc1cc([C@@H]2c3cc4c(cc3[C@H](O)[C@H]3COC(=O)[C@H]23)OCO4)cc(OC)c1OC` [PODOFILOX], the figures for the Activity in experiment [13], in [14] and in [15] were 31.4%, 61.5% and 7.1%, respectively. For the same molecule, the inhibition result in [6] and in experiment [7] was “Active” each time. Further, the inhibition in experiment [9] came to 80.7%. Also, the “fold change (FC)” value in experiment [16] was determined as 4.

For the molecule `COc1cc([C@@H]2c3cc4c(cc3[C@@H](O[C@@H]3O[C@@H]5CO[C@@H](C)O[C@H]5[C@H](O)[C@H]3O)[C@H]3COC(=O)[C@H]23)OCO4)cc(OC)c1O` [ETOPOSIDE], the concentration for 50% growth inhibition (GI50) worked out at 2.1 µM in experiment [1]; 0.3 µM in experiment [3]; 1.3 µM in experiment [4]; 0.13 µM in experiment [2]; 3.08 µM in experiment [5].

As for `COc1cc(C2C3=C(COC3=O)Nc3ccc4cc[nH]c4c32)ccc1F` (stereo not drawn), the GI50 in experiment [1] amounted to 2.1 µM; in [3], 0.17 µM; in [4] it was 2.3 µM; in experiment [5], 2.2 µM.

As to `COc1cc(C2C3=C(COC3=O)Nc3ccc4ncsc4c32)cc(OC)c1OC` (stereo not drawn), the 50% growth inhibitory concentration (GI50) stood at 2.1 µM in experiment [3], 2.3 µM in [4], 2.5 µM in [2] and 2.4 µM in experiment [5]. In addition, the inhibition entry in experiment [6] and in experiment [7] was “Active” in each case. The “fold change (FC)” value in experiment [8] is 2. This molecule showed an inhibition in experiment [9] of 49.4%. For the same molecule, the Activity came to 53.1% in experiment [10], 4.4% in experiment [11] and 42.4% in [12].

As to `COc1cc(C2C3=C(COC3=O)Nc3ccc4cc[nH]c4c32)cc(OC)c1OC` (stereo not drawn), the GI50 was found to be 2 µM in experiment [3], 2.7 µM in experiment [4], 2.3 µM in [2] and 2.4 µM in [5].

Consider `COc1nc2c(c(OC)n1)C(c1cc(OC)c(OC)c(OC)c1)C1=C(COC1=O)N2` (stereo not drawn), for which the GI50 in experiment [1] was 2.4 µM; in [3], 0.17 µM; in experiment [2], 0.16 µM; in experiment [5] it was 2.1 µM. In addition, the inhibition entry in [6] and in experiment [7] was “Active” each time. Further, the “fold change (FC)” value in experiment [8] came out at 2. This molecule also displayed an inhibition in [9] of 63.7%. Moreover, the values for the Activity in experiment [10], in experiment [11] and in experiment [12] were 48.2%, 12.7% and 38.9%, respectively.

With `COc1cc(C2C3=C(COC3=O)Nc3c2cc(OC)c(OC)c3OC)ccc1O` (stereo not drawn), the GI50 in experiment [1] worked out at 2.9 µM.

`COc1cc(C2C3=C(COC3=O)Nc3ccc4cc(C)[nH]c4c32)cc(OC)c1OC` (stereo not drawn): in experiment [3], it took 2 µM to inhibit growth by half (GI50).
